# Several values for one entry are separate records, joined by “and”; a condition that tells them apart may be missing. Identical values can stand only once. Entries after “also recorded” stand apart in the source; their conditions may differ. Like-named read-outs stand apart in the source and are kept apart here.
# How the values were obtained:
# [1] = tested on: atRA formation in mouse liver S10 fractions; assay: Inhibition of atRA formation by WIN 18,446 in liver S10 fractions; assay type: biochemical; details: read-out: IC50 for inhibition of atRA formation; pooled liver S10, 100 nM at-retinal, 2 mM NAD+
# [2] = tested on: atRA formation in mouse testis S10 fractions; assay: Inhibition of atRA formation by WIN 18,446 in testis S10 fractions; assay type: biochemical
# [3] = WIN 18,446 pharmacokinetics in mice; assay type: in vivo, mouse
# [4] = tested on: serum atRA concentrations; assay: Serum atRA concentrations after WIN 18,446 administration; assay type: in vivo, mouse
# [5] = tested on: liver atRA concentrations; assay: Liver atRA concentrations after WIN 18,446 administration; assay type: in vivo, mouse
# [6] = target: T1, ALDH1A2 (Mus musculus, UniProt Q62148); details: mouse testes S10 fractions
# T1 sequence (Q62148 1-518): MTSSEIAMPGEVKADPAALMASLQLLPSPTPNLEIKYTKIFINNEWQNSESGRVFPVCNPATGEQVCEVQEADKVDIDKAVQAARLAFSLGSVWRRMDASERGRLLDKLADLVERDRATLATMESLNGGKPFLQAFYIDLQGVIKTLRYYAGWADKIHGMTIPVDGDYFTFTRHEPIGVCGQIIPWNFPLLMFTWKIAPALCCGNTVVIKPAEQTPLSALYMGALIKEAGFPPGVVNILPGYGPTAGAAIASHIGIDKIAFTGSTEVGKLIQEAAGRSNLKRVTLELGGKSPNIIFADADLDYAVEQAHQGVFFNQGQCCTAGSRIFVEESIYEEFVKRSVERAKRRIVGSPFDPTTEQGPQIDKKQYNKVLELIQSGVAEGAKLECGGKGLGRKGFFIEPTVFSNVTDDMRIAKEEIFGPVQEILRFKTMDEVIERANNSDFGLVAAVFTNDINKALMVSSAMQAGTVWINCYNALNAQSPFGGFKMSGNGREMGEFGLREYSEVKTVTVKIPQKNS
# [7] = tested on: atRA formation in human testis; details: human testicular tissue; cited from earlier work
# [8] = tested on: atRA formation in mouse liver S10 protein; assay: Time dependent inhibition of atRA formation in liver S10 protein; assay type: biochemical; details: pooled liver S10 protein, 1 µM WIN 18,446 preincubation
# [9] = tested on: atRA formation in mouse liver S10 protein; assay type: biochemical
# [10] = 500 nM, ultracentrifugation
# [11] = tested on: testis atRA concentrations; assay: Testis atRA concentrations after WIN 18,446 administration; assay type: in vivo, mouse; details: for testis atRA concentration: single dose
# [12] = tested on: atRA formation in testes S10 fractions; assay: atRA formation velocity in testes S10 fractions from WIN 18,446 treated mice; assay type: in vivo, mouse
# [13] = tested on: ALDH1A1 and ALDH1A2 protein expression; assay: ALDH1A1 and ALDH1A2 protein expression in liver and testis of treated mice; assay type: in vivo, mouse; details: 8 days of treatment
# Method in brief: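 Test compound was given orally at 125 mg/kg every 24 h for 8 days (n=3), alongside a single-dose group (n=3) and vehicle controls dosed with 1% gum tragacanth (n=8). S10 fractions (microsomes plus cytosol) were made from each mouse's testes (17–45 mg) and liver (114–309 mg), protein was measured by BCA, and ALDH1A1 and ALDH1A2 were quantified by LC-MS/MS. Mean ± SD.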
# [14] = tested on: ALDH1A1; details: read-out: Km of atRA formation; recombinant ALDH1A1; cited from earlier work
# [15] = Tissue half-life of atRA from concentration-time curves after WIN 18,446; assay type: in vivo; details: C57BL/6-129, mouse, po, 125 mg/kg
# [16] = target: AOX; details: cited from earlier work
# [17] = tested on: atRA formation in the mouse liver; details: cited from earlier work
# [18] = eight daily doses 125 mg/kg po, mice
# [19] = 125 mg/kg once a day for 8 days
smiles,measurement,setting,value
"O=C(NCCCCCCCCNC(=O)C(Cl)Cl)C(Cl)Cl [WIN 18,446]",IC50,[1],92 ± 2 nM
same,IC50,"[2]; read-out: IC50 for inhibition of atRA formation, pooled testis S10, 100 nM at-retinal, 2 mM NAD+",59 ± 1 nM
same,maximum inhibition of atRA formation,[2]; testis S10 fractions,> 95%
same,average concentration over the 24 hour dosing interval,[3]; day 8 of dosing 125 mg/kg po,3.5 µM
same,AUC0–24,[3]; [18],87.6 µM·h
same,Cmax,[3]; [18],8.5 µM
same,increase in Cmax versus single dose,[3]; eight daily doses vs single dose,7 fold
same,AUC0-∞,"[3]; single dose 125 mg/kg po, mice",2.5 µM·h
same,Cmax,"[3]; single dose 125 mg/kg po, mice",1.3 µM
same,average concentration over a 24 hour interval,"[3]; single dose 125 mg/kg po, mice",0.1 µM
same,time to reach Cmax,"[3]; single dose 125 mg/kg po, mice",≤ 30 min
same,two compartment model parameter A,"[3]; single dose, fit of equation 4",-6.6 µM
same,two compartment model parameter B,"[3]; single dose, fit of equation 4",6.2 µM
same,two compartment model parameter C,"[3]; single dose, fit of equation 4",0.4 µM
same,two compartment model parameter α,"[3]; single dose, fit of equation 4",1.3e+06 h⁻¹
same,two compartment model parameter β,"[3]; single dose, fit of equation 4",3.7 h⁻¹
same,two compartment model parameter γ,"[3]; single dose, fit of equation 4",0.2 hr-^1
same,average serum atRA concentration,[4]; [19],1.3 ± 0.7 pmol/g
same,time of first significant decrease of serum atRA,"[4]; after the first dose, p < 0.05",2 h
same,time of return of serum atRA to baseline,[4]; single dose,24 h
same,serum atRA concentration,"[4]; single dose, by 4 hours",< 20 % of control
same,average liver atRA concentration,[5]; [19],5.4 ± 1.9 pmol/g
same,reduction in average liver atRA concentration versus vehicle,[5]; [19],32% and 32 ± 3%
same,decrease in liver atRA,"[5]; abstract, dosing not specified",50%
same,time of first significant reduction of liver atRA,"[5]; after the first dose, p < 0.01",0.5 h
same,decrease in hepatic atRA concentration,[5]; single dose,42%
same,time of return of liver atRA to baseline,[5]; single dose,12 h
same,liver atRA concentration,"[5]; single dose, by 4 hours after dosing",58 % of control
same,hepatic atRA concentration on return,"[5]; single dose, within 24 hours",100%
same,KI (time dependent inhibition),[6],420 ± 190 nM
same,inhibition of atRA formation in human testis,[7],more than 95%
same,time dependent inhibition of atRA formation,[8],not liver S10 protein; also recorded: not in the liver
same,inhibition of atRA formation,"[9]; WIN 18,446 5000 nM alone, 1000 nM at-retinal, Figure 2D",60 ± 2%
same,fu in mouse serum,[10],> 0.99
same,average testicular atRA concentration over the 24 hours dosing interval,[11]; [19],1.5 ± 0.3 pmol/g
same,"testicular atRA concentration, average for the dosing interval",[11]; [19],33 % of control and 33 ± 5 % of control
same,decrease in testicular atRA,"[11]; abstract, dosing not specified",over 90%
same,time of first significant reduction of testis atRA,"[11]; after the first dose, p < 0.01",0.5 h
same,observed decrease in testis atRA concentrations,"[11]; following WIN 18,446 dosing (compared with single dose prediction)",67%
same,testis atRA concentration,[11]; 24 hours after dosing,23 % of control
same,testis atRA concentration,[11]; by 4 hours,< 10 % of control
same,testicular atRA concentration,[11]; time 0 hr before the 8th dose,60 % of control
same,decrease in atRA formation in testes S10,[12]; at the time of the 8th dose (24 hours after 7th dose),79 ± 5%
same,decrease in atRA formation in testes S10,"[12]; testes collected 24 hours after single dose 125 mg/kg, 125 mg/kg",55 ± 2% and 55%
same,change in ALDH1A1 or ALDH1A2 expression in liver or testis,[13],not significantly altered; also recorded: not significantly changed
"CC1=C(/C=C/C(C)=C/C=C/C(C)=C/C=O)C(C)(C)CCC1 [at-retinal, all-trans retinal]",Km,[14],0.285 µM
"CC1=C(/C=C/C(C)=C/C=C/C(C)=C/C(=O)O)C(C)(C)CCC1 [atRA, all-trans retinoic acid]",half-life,[15]; liver,< 30 min
same,half-life,[15]; serum,30 ± 6 min
same,half-life,[15]; testis,78 ± 6 min
NNc1nncc2ccccc12 [hydralazine],KI,[16],83000 ± 27000 nM
same,kinact,[16],3.8 ± 0.4 hr-^1
same,inhibition of atRA formation,"[9]; hydralazine 1 mM, 45 min preincubation, liver S10, 1000 nM at-retinal",approximately 50%
Cc1ncc(CO)c(C=O)c1O [pyridoxal],inhibition of atRA formation,[17],approximately 5%

# Reference: paper PMC4420653 (Biochemical pharmacology, 2015)
